Assay results reported in ChEMBL document CHEMBL3860041, “Synthesis, biological evaluation and molecular modeling study of some new methoxylated 2-benzylthio-quinazoline-4(3H)-ones as nonclassical antifolates” (Bioorg Med Chem Lett, 2016).

Columns and labels:
Format in all cases: functional
[1] = Growth inhibition of human ACHN cells at 10 uM after 48 hrs by SRB assay relative to control; conditions: read-out: GI
How it was run: (§1)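 NCI 60-cell-line panel, nine tumor subpanels; compounds tested at a single dose of 10 μM in the primary screen.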

[2] = Growth inhibition of human UACC257 cells at 10 uM after 48 hrs by SRB assay relative to control; conditions: UACC-257, 48 h, read-out: GI
How it was run: (§2)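 Primary screen across the full NCI 60 human tumour cell line panel, which covers nine tumour subpanels. A single dose of 10 μM was applied to each line, and growth was recorded for each cell line.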

[3] = Growth inhibition of human HL-60(TB) cells at 10 uM after 48 hrs by SRB assay relative to control; conditions: HL-60, 48 h, read-out: GI
How it was run: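 NCI disease-oriented human tumour cell line screen: primary single-dose assay at 10 μM across the full 60-cell-line panel spanning nine tumour subpanels.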

[4] = Growth inhibition of human A549 cells at 10 uM after 48 hrs by SRB assay relative to control; conditions: A549, 48 h, read-out: GI; how it was run: as §1
[5] = Growth inhibition of human MCF7 cells at 10 uM after 48 hrs by SRB assay relative to control; conditions: MCF7, 48 h, read-out: GI; how it was run: as §1
[6] = Growth inhibition of human Caki1 cells at 10 uM after 48 hrs by SRB assay relative to control; conditions: CAKI-1, 48 h, read-out: GI; how it was run: as §1
[7] = Growth inhibition of human HOP62 cells at 10 uM after 48 hrs by SRB assay relative to control; conditions: HOP-62, 48 h, read-out: GI; how it was run: as §1
[8] = Growth inhibition of human U251 cells at 10 uM after 48 hrs by SRB assay relative to control; conditions: U-251, 48 h, read-out: GI; how it was run: as §2
[9] = Growth inhibition of human HCC2998 cells at 10 uM after 48 hrs by SRB assay relative to control; conditions: HCC 2998, 48 h, read-out: GI; how it was run: as §1
[10] = Growth inhibition of human MALME-3M cells at 10 uM after 48 hrs by SRB assay relative to control; conditions: read-out: GI; how it was run: as §1
[11] = Growth inhibition of human HOP92 cells at 10 uM after 48 hrs by SRB assay relative to control; conditions: HOP-92, 48 h, read-out: GI; how it was run: as §1
[12] = Growth inhibition of human 786-0 cells at 10 uM after 48 hrs by SRB assay relative to control; conditions: 786-0, 48 h, read-out: GI; how it was run: as §1
[13] = Growth inhibition of human M14 cells at 10 uM after 48 hrs by SRB assay relative to control; conditions: M14, 48 h, read-out: GI; how it was run: as §1
[14] = Growth inhibition of human MDA-MB-468 cells at 10 uM after 48 hrs by SRB assay relative to control; conditions: MDA-MB-468, 48 h, read-out: GI; how it was run: as §1
[15] = Growth inhibition of human LOXIMVI cells at 10 uM after 48 hrs by SRB assay relative to control; conditions: LOX IMVI, read-out: GI; how it was run: as §1
[16] = Growth inhibition of human SF295 cells at 10 uM after 48 hrs by SRB assay relative to control; conditions: SF-295, 48 h, read-out: GI; how it was run: as §1
[17] = Growth inhibition of human SR cells at 10 uM after 48 hrs by SRB assay relative to control; conditions: read-out: GI; how it was run: as §2
[18] = Growth inhibition of human T47D cells at 10 uM after 48 hrs by SRB assay relative to control; conditions: read-out: GI; how it was run: as §2
[19] = Growth inhibition of human MOLT4 cells at 10 uM after 48 hrs by SRB assay relative to control; conditions: MOLT-4, 48 h, read-out: GI; how it was run: as §1
[20] = Growth inhibition of human RXF393 cells at 10 uM after 48 hrs by SRB assay relative to control; conditions: RXF 393, 48 h, read-out: GI; how it was run: as §1
[21] = Growth inhibition of human NCI-H460 cells at 10 uM after 48 hrs by SRB assay relative to control; conditions: NCI-H460, 48 h, read-out: GI; how it was run: as §1
[22] = Growth inhibition of human UO31 cells at 10 uM after 48 hrs by SRB assay relative to control; conditions: UO-31, 48 h, read-out: GI; how it was run: as §2
[23] = Growth inhibition of human PC3 cells at 10 uM after 48 hrs by SRB assay relative to control; conditions: PC-3, 48 h, read-out: GI; how it was run: as §1
[24] = Growth inhibition of human UACC62 cells at 10 uM after 48 hrs by SRB assay relative to control; conditions: UACC-62, 48 h, read-out: GI; how it was run: as §2
[25] = Growth inhibition of human RPMI8226 cells at 10 uM after 48 hrs by SRB assay relative to control; conditions: RPMI-8226, 48 h, read-out: GI; how it was run: as §1
[26] = Growth inhibition of human NCI-322M cells at 10 uM after 48 hrs by SRB assay relative to control; conditions: read-out: GI; how it was run: as §1
[27] = Growth inhibition of human ovarian cancer cells after 48 hrs by SRB assay; conditions: Cancer cell lines
How it was run: (§3)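 Follow-up NCI panel testing over a 5-log dose range for each cell line. GI50, TGI and LC50 were monitored, with 5-fluorouracil run as the positive control. Values are grouped by tumour subpanel.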

[28] = Growth inhibition of human renal cancer cells after 48 hrs by SRB assay; conditions: Cancer cell lines; how it was run: as §3
[29] = system: Cancer cell lines; experiment: Potency index, ratio of 5-fluorouracil GI50 to compound GI50 for human ovarian cancer cells
How it was run: (§4)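 GI50 for each cell line came from NCI panel testing over a 5-log dose range, with 5-fluorouracil tested alongside as the reference drug. The index relates the 5-fluorouracil GI50 to the compound GI50 within each tumour subpanel.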

[30] = system: Cancer cell lines; experiment: Potency index, ratio of 5-fluorouracil GI50 to compound GI50 for human non-small cell lung cancer cells; how it was run: as §4
[31] = system: Melanoma cell; experiment: Potency index, ratio of 5-fluorouracil GI50 to compound GI50 for human melanoma cells; how it was run: as §4
[32] = system: Cancer cell lines; experiment: Potency index, ratio of 5-fluorouracil GI50 to compound GI50 for human CNS cancer cells; how it was run: as §4
[33] = Growth inhibition of human leukemia cells after 48 hrs by SRB assay; conditions: Leukemia cell; how it was run: as §3
[34] = system: Cancer cell lines; experiment: Potency index, ratio of 5-fluorouracil GI50 to compound GI50 for human colon cancer cells; how it was run: as §4
[35] = Growth inhibition of human breast cancer cells after 48 hrs by SRB assay; conditions: Cancer cell lines; how it was run: as §3
[36] = Growth inhibition of human melanoma cells after 48 hrs by SRB assay; conditions: Melanoma cell; how it was run: as §3
[37] = Growth inhibition of human CNS cancer cells after 48 hrs by SRB assay; conditions: Cancer cell lines
How it was run: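 Five-log dose range against NCI tumor cell lines, monitoring GI50, TGI and LC50 for each cell line; MG-MID values derived across the panel; 5-fluorouracil positive control.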

COc1ccc(-n2c(SCc3cc(OC)c(OC)c(OC)c3)nc3ccc(Cl)cc3c2=O)cc1
inhibition of growth at 10 µM [1]: 16.4%
inhibition of growth at 10 µM [2]: 11.2%
inhibition of growth at 10 µM [3]: < 10%
inhibition of growth at 10 µM [4]: 20.2%
inhibition of growth at 10 µM [5]: 15.6%
inhibition of growth at 10 µM [6]: 33%
inhibition of growth at 10 µM [7]: < 10%
inhibition of growth at 10 µM [8]: < 10%
inhibition of growth at 10 µM [9]: < 10%
inhibition of growth at 10 µM [10]: < 10%
inhibition of growth at 10 µM [11]: 42.9%
inhibition of growth at 10 µM [12]: < 10%
inhibition of growth at 10 µM [13]: < 10%
inhibition of growth at 10 µM [14]: 13.4%
inhibition of growth at 10 µM [15]: 18%
inhibition of growth at 10 µM [16]: 16.7%
inhibition of growth at 10 µM [17]: < 10%
inhibition of growth at 10 µM [18]: 23.9%
inhibition of growth at 10 µM [19]: 27.6%
inhibition of growth at 10 µM [20]: 25.9%
inhibition of growth at 10 µM [21]: 10.3%
inhibition of growth at 10 µM [22]: 52.1%
inhibition of growth at 10 µM [23]: 37.7%
inhibition of growth at 10 µM [24]: 33.9%
inhibition of growth at 10 µM [25]: 33.8%
inhibition of growth at 10 µM [26]: < 10%

COc1cc(CSc2nc3ccc(C)cc3c(=O)n2-c2ccccc2)cc(OC)c1OC
GI50 [27]: 4 µM
LC50 (50% lethal concentration) [27]: > 100 µM
TGI [27]: 84.6 µM
inhibition of growth at 10 µM [1]: 55.3%
inhibition of growth at 10 µM [2]: 49.8%
GI50 [28]: 4.2 µM
LC50 [28]: > 100 µM
TGI [28]: 76.9 µM
RatioGI50 [29]: 10
inhibition of growth at 10 µM [3]: 87.8%
inhibition of growth at 10 µM [4]: 60.7%
inhibition of growth at 10 µM [5]: 80.1%
inhibition of growth at 10 µM [6]: 72.4%
RatioGI50 [30]: 10
inhibition of growth at 10 µM [7]: 62.2%
inhibition of growth at 10 µM [8]: 61.5%
RatioGI50 [31]: 10
RatioGI50 [32]: 10
GI50 [33]: 1.8 µM
TGI [33]: > 100 µM
CC50 ([33]; read-out: LC50 (the source's name)): > 100 µM
inhibition of growth at 10 µM [9]: 50.3%
inhibition of growth at 10 µM [10]: 57.6%
inhibition of growth at 10 µM [11]: 32.1%
inhibition of growth at 10 µM [12]: 62.4%
inhibition of growth at 10 µM [13]: 82.8%
inhibition of growth at 10 µM [15]: 64%
inhibition of growth at 10 µM [16]: 67.2%
inhibition of growth at 10 µM [17]: 79.7%
RatioGI50 [34]: 10
inhibition of growth at 10 µM [18]: 71.8%
inhibition of growth at 10 µM [19]: 78.2%
inhibition of growth at 10 µM [20]: 85.8%
inhibition of growth at 10 µM [21]: 79.8%
GI50 [35]: 2.3 µM
LC50 [35]: > 100 µM
TGI [35]: 84.3 µM
inhibition of growth at 10 µM [22]: 75.9%
inhibition of growth at 10 µM [23]: 51%
GI50 [36]: 3.9 µM
LC50 [36]: > 100 µM
TGI [36]: 82.2 µM
inhibition of growth at 10 µM [24]: 79.2%
inhibition of growth at 10 µM [25]: 45.1%
GI50 [37]: 5.4 µM
LC50 (lethal concentration, 50% net cell kill) [37]: > 100 µM
TGI [37]: 60.9 µM
inhibition of growth at 10 µM [26]: 52.6%

COc1cc2nc(SCc3cc(OC)c(OC)c(OC)c3)n(-c3ccccc3OC)c(=O)c2cc1OC
inhibition of growth at 10 µM [1]: 11.5%
inhibition of growth at 10 µM [2]: < 10%
inhibition of growth at 10 µM [4]: 12%
inhibition of growth at 10 µM [5]: 23%
inhibition of growth at 10 µM [6]: 57.1%
inhibition of growth at 10 µM [7]: < 10%
inhibition of growth at 10 µM [8]: 13.2%
inhibition of growth at 10 µM [9]: < 10%
inhibition of growth at 10 µM [10]: 37%
inhibition of growth at 10 µM [11]: 34.2%
inhibition of growth at 10 µM [12]: < 10%
inhibition of growth at 10 µM [13]: 23%
inhibition of growth at 10 µM [14]: 23%
inhibition of growth at 10 µM [15]: 22.7%
inhibition of growth at 10 µM [16]: 26.2%
inhibition of growth at 10 µM [17]: 76.2%
inhibition of growth at 10 µM [18]: 11.4%
inhibition of growth at 10 µM [19]: 53.2%
inhibition of growth at 10 µM [20]: 22%
inhibition of growth at 10 µM [21]: 16.6%
inhibition of growth at 10 µM [22]: 63.7%
inhibition of growth at 10 µM [23]: 38.9%
inhibition of growth at 10 µM [24]: 27.5%
inhibition of growth at 10 µM [25]: 28.8%
inhibition of growth at 10 µM [26]: 14.9%

COc1ccc(CSc2nc3cc(OC)c(OC)cc3c(=O)n2-c2ccc(OC)cc2OC)cc1
inhibition of growth at 10 µM [1]: < 10%
inhibition of growth at 10 µM [2]: < 10%
inhibition of growth at 10 µM [3]: < 10%
inhibition of growth at 10 µM [4]: 19.2%
inhibition of growth at 10 µM [5]: 16.9%
inhibition of growth at 10 µM [6]: 31.3%
inhibition of growth at 10 µM [7]: < 10%
inhibition of growth at 10 µM [8]: < 10%
inhibition of growth at 10 µM [9]: < 10%
inhibition of growth at 10 µM [10]: 17.4%
inhibition of growth at 10 µM [11]: 24.5%
inhibition of growth at 10 µM [12]: < 10%
inhibition of growth at 10 µM [13]: < 10%
inhibition of growth at 10 µM [14]: 25.7%
inhibition of growth at 10 µM [15]: 16.6%
inhibition of growth at 10 µM [16]: 10.4%
inhibition of growth at 10 µM [17]: 40.6%
inhibition of growth at 10 µM [18]: 24.4%
inhibition of growth at 10 µM [19]: 20.6%
inhibition of growth at 10 µM [20]: 24.5%
inhibition of growth at 10 µM [21]: < 10%
inhibition of growth at 10 µM [22]: 44.6%
inhibition of growth at 10 µM [23]: 44.4%
inhibition of growth at 10 µM [24]: 19.8%
inhibition of growth at 10 µM [25]: 36.3%
inhibition of growth at 10 µM [26]: 19.4%
